High-throughput results: PubChem, The Scripps Research Institute Molecular Screening Center
mABHD4 FP – ABHD4 (mouse) inhibition, primary FP screen. inhibition, % at 8.92 µM. purified mABHD4, FP-Rh probe fluorescence polarization. AID 720543. actives 0.54% (n = 370,000). Q8VD66;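 active = inhibition exceeding the mean over every tested compound plus 3 SD, cut at about 30% in these data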
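Assay system: mABHD4 protein; medium: HEPES pH 7.0, NaCl, Pluronic buffer; dosing: 8.92 µM, single dose; schedule: 45 min + 60 min at 25 °C; signal: FP readout, ex 525 nm / em 598 nm; read-out: normalized percent inhibition of probe labeling; repeats: single replicate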
SIAE primary – inhibitors of human sialic acid acetylesterase SIAE; Q9HAT2; inhibition, % at 9.66 µM; SIAE FP-Rh probe binding, fluorescence polarization; actives 0.69% (n = 370,000);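 active = inhibition above a cutoff: mean of compounds within the control limits plus 3 SD of those, cut at about 17% in these data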
TCR CD3 inh – human TCR-CD3 binding inhibition; inhibition, % at 9.4 µM; actives 0.37% (n = 360,000); AID 651800; TAMRA-labeled TCR probe fluorescence, biochemical; in the data active = inhibition above about 19%;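 also: recombinant mutant TCR 2C K166C tagged with TAMRA read by polarization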
HTRA1 inhibitor – blocks human HTRA1 serine peptidase. Q92743. recombinant HTRA1, FP-rhodamine activity-based probe, fluorescence polarization. inhibition, % at 5.96 µM. actives 0.5% (n = 340,000); in the data active = inhibition above about 36%
DAGLB inh – diacylglycerol lipase beta (human) inhibition | HEK293T DAGLB membrane lysate, EnzChek fluorogenic substrate | actives 0.059% (n = 340,000) | Q8NCG7 | inhibition, % at 5.17 µM; in the data active = inhibition above about 34%
Target sequence (Q8NCG7 whole entry, looked up): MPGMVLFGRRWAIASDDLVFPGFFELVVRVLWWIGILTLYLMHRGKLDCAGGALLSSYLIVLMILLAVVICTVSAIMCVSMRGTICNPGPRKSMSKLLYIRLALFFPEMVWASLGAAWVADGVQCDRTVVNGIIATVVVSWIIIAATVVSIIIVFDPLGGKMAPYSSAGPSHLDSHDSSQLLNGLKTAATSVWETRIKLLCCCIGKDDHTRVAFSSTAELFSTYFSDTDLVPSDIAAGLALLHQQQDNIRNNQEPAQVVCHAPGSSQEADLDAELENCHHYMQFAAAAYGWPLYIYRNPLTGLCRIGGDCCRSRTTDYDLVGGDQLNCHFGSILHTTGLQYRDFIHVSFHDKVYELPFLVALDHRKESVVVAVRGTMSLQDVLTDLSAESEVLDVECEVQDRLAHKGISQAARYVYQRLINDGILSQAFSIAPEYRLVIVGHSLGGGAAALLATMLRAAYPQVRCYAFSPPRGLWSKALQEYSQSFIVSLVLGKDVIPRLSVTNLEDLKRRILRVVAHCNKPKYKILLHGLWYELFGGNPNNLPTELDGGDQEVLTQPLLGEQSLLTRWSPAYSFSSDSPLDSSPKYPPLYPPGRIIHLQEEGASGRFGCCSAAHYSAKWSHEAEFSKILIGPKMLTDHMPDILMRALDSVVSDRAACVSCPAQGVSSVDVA
HTRA1 conf – HTRA1 (human) inhibition, confirmation | recombinant HTRA1, FP-rhodamine activity-based probe, fluorescence polarization | shares compounds with HTRA1 inhibitor | actives 66% (n = 1,600) | inhibition, % at 5.96 µM;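 active = mean inhibition over three repeats above a set limit taken from the earlier primary screen, cut at about 37% in these data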;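 also: inhibitors block probe binding so polarization drops and inhibition rises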
A number is an active result; - = inactive; . = not tested or not shown. A selection: hits, their analogues and other compounds. The true share with any hit is near 1.5%.

SMILES	mABHD4 FP	SIAE primary	TCR CD3 inh	HTRA1 inhibitor	DAGLB inh	HTRA1 conf
NC(=Nc1nc(-c2ccccn2)cc2ccccc12)c1ccccn1	-	-	-	69	-	78
CCn1c2ccccc2c2c3ncc4cccn4c3ccc21	-	-	-	47	-	-
COc1ccccc1CCn1cnc(-c2ccc(Cl)cc2)c1CC(C)C	-	-	-	.	.	.
O=[N+]([O-])c1ccc(NC(c2ccccc2)c2ccc3cccnc3c2O)cc1 (configuration not stated)	-	-	-	36	-	40
O=C(O)CCNc1cc(N2CCN(C(=O)c3ccco3)CC2)c2noc3c2c1C(=O)c1ccccc1-3	49	30	34	46	-	-
COc1cc(/C=C(\C#N)c2nc3ccccc3s2)cc([N+](=O)[O-])c1O	-	-	-	-	-	.
COC(=O)CCC(=O)OC1(C)C(=O)C2=CN(CCCOC(C)C)C(c3ccc(OC)cc3)=CC2=C(Br)C1=O (configuration not stated)	.	.	.	39	-	50
Nn1cnnc1N/N=C/c1cc(Br)cc(Br)c1O	-	-	-	53	-	51
Cc1ccc2ncc(NC(=O)c3ccc(F)cc3)c(=O)n2c1	-	-	-	-	-	.
CN[C@H]1C[C@H]2c3[nH]c4cccc(-c5ccccc5)c4c3CCN2C[C@H]1[C@H](C)O	-	-	.	.	.	.
Cc1ccc(N2C(N)=C(C#N)C(c3cccnc3)C3=C2CCCC3=O)cc1 (configuration not stated)	-	-	-	-	-	.
O=C(CSc1nc2ccccc2s1)N1CCOCC1	-	-	-	161	-	-
CN=c1scc(-c2ccco2)n1/N=C/c1ccc(O)c(O)c1	39.7	-	-	73.5	-	72.6
CN(C)c1ccnc2c[cH-]cc12.[Fe].c1ccc(-[c-]2[c-](-c3ccccc3)[c-](-c3ccccc3)[c-](-c3ccccc3)[c-]2-c2ccccc2)cc1 (configuration not stated)	-	-	-	37	-	57
CCOc1ccccc1/C=C/c1nc2ccccc2[nH]c1=O	-	-	-	40	-	-
Cc1ncc(N=Nc2ccccc2Cl)c(-c2ccccc2)n1	-	-	-	-	-	.
Cc1ccccc1CNC(=O)C1CCC(CNS(=O)(=O)c2cccc3cccnc23)CC1 (configuration not stated)	-	-	.	.	.	.
Oc1ccccc1C=NNC(=S)Nc1ccc(F)cc1	-	-	-	44.6	-	46.3
Nc1sc2c(c1C(=O)NC1CC1)CCCC2	-	-	-	47	-	-
CCOC(=O)N1CCN(S(=O)(=O)c2ccc(C(=O)NNc3nc4ccc(Cl)cc4s3)cc2)CC1	.	.	.	51	-	78
CCCCC(=O)NC(c1cccc([N+](=O)[O-])c1)c1ccc2cccnc2c1O (configuration not stated)	-	-	-	-	-	.
O=[N+]([O-])c1ccc(N/N=C/c2cccc(O)c2O)cc1	-	-	-	64	-	46
COC(=O)CCC(=O)OC1(C)C(=O)C2=CN(Cc3ccccc3)C(c3ccc(OC)cc3)=CC2=C(Br)C1=O (configuration not stated)	-	-	-	60	-	63
Cc1ccc(NS(=O)(=O)c2cc(NC(=O)C(C)Oc3ccccc3)ccc2C)c(C)c1 (configuration not stated)	-	-	-	-	-	.
Oc1ccc(C23CC4CC(CC(C4)C2)C3)cc1O	-	-	-	58.8	-	81.1
SMILES	mABHD4 FP	SIAE primary	TCR CD3 inh	HTRA1 inhibitor	DAGLB inh	HTRA1 conf
COc1ccc(C2CC(=O)C(c3ccc(C(N)=O)cc3)=CN2Cc2ccccc2)cc1 (configuration not stated)	-	-	-	.	.	.
CCOC(=O)c1cc(-c2ccccc2)sc1NC(=O)CC	-	-	-	-	-	.
CC(c1cc(F)ccc1O)c1c[nH]c2ccccc12 (configuration not stated)	-	-	.	.	.	.
CCN(CC)c1ccc(/C=C2\C(=O)N(c3nnc(C)c(=O)[nH]3)N=C2C)cc1	-	-	-	62	-	79
Cc1cccc(C)c1NC(=O)[C@@H]1CC(=O)O[C@@H]1c1ccccc1	-	-	.	.	.	.
CC(=O)c1cccc(NC(=O)c2onc(C)c2Cl)c1	-	-	-	-	-	.
O=C(N/N=C/c1ccc(Sc2ccccn2)o1)c1cc2ccccc2cc1O	.	.	.	59.8	-	48.8
CCC(=O)NC(c1ccc(OC)cc1)c1cc(Cl)c2cccnc2c1O (configuration not stated)	-	-	-	59.3	-	72.5
Clc1cccc(C2Nc3cccc4cccc(c34)N2)c1Cl	-	-	-	58	-	-
O=Cc1ccc(O)c2ncccc12	.	.	.	36	-	60
COc1ccc(S[C@]2(C(=O)N3CCN(c4ncccn4)CC3)CC(=O)N(C(=O)Nc3ccc(C)c(Cl)c3)[C@@H]2c2ccc(OC)cc2)cc1	-	-	.	.	.	.
CCOC(=O)N1CCN(C(=O)C[C@H]2C[C@@]3(C(=O)OC)C(=C[C@H](C(C)C)O[C@@H]3C3CC3)N(Cc3ccccc3)C2=O)CC1	-	-	-	.	.	.
CCOc1cc(OCC)cc(C(=O)N2CCC[C@@H]2C(=O)N2CCC[C@H]2C(=O)NCc2ccccc2)c1	-	-	-	.	.	.
COC(=O)Cc1nnn2c1[C@H](C)[C@@H](OC)c1ccccc1-2	-	-	-	.	.	.
COc1cccc2nc3cc(C)c(C)cc3nc12	-	-	-	47.9	-	-
COC(=O)C1CN(Cc2ccc(F)cc2)CCS(=O)(=O)N1Cc1ccccc1 (configuration not stated)	-	-	.	.	.	.
C=CCOc1ccc(CNn2cn[nH]c2=S)cc1OC	-	-	-	-	-	.
O=C(NC(=S)NNC(=O)c1ccccc1O)c1cccs1	-	-	-	56	-	54
CCCCc1c(-c2ccccc2OC)ncn1Cc1c(F)cccc1F	-	-	-	.	.	.
COC(=O)c1ccc(-c2cccc(CN3CCN(c4ncc(Cc5ccccc5)cn4)CC3)c2)cc1	-	-	-	.	.	.
C=CC#CC[N+]1(CC#Cc2ccccc2)CCOCC1	-	-	-	57	-	65
COP(=O)(O)[C@@H](CC(C)C)NC(=O)OCc1ccccc1	-	-	.	.	.	.
CCOc1ccc2c(ccc(/C=C/c3cc(C)c4cccnc4c3O)[n+]2C)c1	.	.	.	64	-	90
COC(=O)c1ccccc1Nc1ccccc1	-	-	-	-	-	.
CCOC(=O)[C@@]12CCCC3=C1N(CCC3)C(=O)[C@H]2CC(=O)N1CCCCC1	-	-	.	.	.	.
Oc1ccc2ccccc2c1/C=N/Nc1nnc(-c2ncc[nH]2)c2ccccc12	-	-	-	38.4	-	100.2
C=CCN1C(=O)[C@@H](CC(=O)N2CCSCC2)[C@]2(C(=O)OCC)CCCCC/C=C/12	-	-	.	.	.	.
